From PubChem BioAssay
Hits are enriched below; roughly 2.3% of the tested compounds scored in any of these assays.
SKN-1 inh – inhibitors of C. elegans SKN-1. hit rate 0.49% among 360,000. C. elegans VP596 Pgst-4::GFP/RFP ratio, acrylamide-induced, 24 h. inhibition, % at 21.8 µM;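 active means interference check ratio from 0.5 to 1.5 plus GFP to RFP signal ratio inhibition reaching or exceeding a fixed threshold, cut at about 30% in these data, passing the limit was not always enough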
MT1-MMP act inh – blocks activation of human MT1-MMP. HT1080 RFP-PRO-GFP cells, GFP/RFP ratio fluorescence, overnight; percent of plate control window, DMSO zero. GFP/RFP ratio change, % at 20 µM. hit rate 0.061% among 360,000. AID 651647;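 active means GFP/RFP ratio change of at least 30% with cell ATP level not reduced by more than half and red fluorescence within 50% of control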
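Read-out: GFP/RFP fluorescence ratio; Test system: RFP-PRO-GFP reporter HT1080 cells; Compound dosing: single-point 20 µM compound, 1% DMSO; Times: overnight compound exposure at 37 °C.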
MPTP block – blocks calcium-induced mitochondrial swelling. inhibition, % at 10 µM. hit rate 1.4% among 360,000. isolated mouse mitochondria, Ca2+ swelling absorbance, 30 min;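 active means inhibition of 50% or more, scaled per plate between neutral and stimulator controls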;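 further: 0% = DMSO wells given calcium and 100% = 1 mM EGTA wells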
ATG4B inhibitor – blocks human ATG4B protease cleavage of LC3 substrate. hit rate 0.51% among 340,000. Q9Y4P1. ATG4B cleavage of LC3-PLA2, NBD-HPC fluorescence, 1 h. inhibition, % at 8.33 µM. AID 504462; in the data active means inhibition above about 40%
Target sequence (Q9Y4P1 whole entry, looked up): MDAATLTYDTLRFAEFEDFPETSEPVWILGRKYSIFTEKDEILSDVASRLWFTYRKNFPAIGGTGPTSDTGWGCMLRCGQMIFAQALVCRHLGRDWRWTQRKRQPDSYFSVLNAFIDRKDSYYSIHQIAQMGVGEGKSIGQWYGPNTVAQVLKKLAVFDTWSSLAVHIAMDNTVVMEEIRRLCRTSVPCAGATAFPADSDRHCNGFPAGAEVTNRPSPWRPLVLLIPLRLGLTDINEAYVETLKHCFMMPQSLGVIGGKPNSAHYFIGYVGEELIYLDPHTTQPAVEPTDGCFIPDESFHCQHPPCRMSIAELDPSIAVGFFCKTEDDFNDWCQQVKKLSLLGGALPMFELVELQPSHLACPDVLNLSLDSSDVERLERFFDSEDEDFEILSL
Active calls of the source: *.

For O=C(CC1NC(=S)NC1=O)c1ccc(Cl)cc1 (stereo not drawn) the results were SKN-1 inh -2, MT1-MMP act inh -1, MPTP block 1 and ATG4B inhibitor -3.
Screening C=CCN1C=C/C(=C\C=C(C#N)C#N)c2ccccc21 returned SKN-1 inh 35*, MT1-MMP act inh 14, MPTP block 48 and ATG4B inhibitor 8.
Cc1cccc(C(=O)N[C@H](C(=O)Nc2ccc(C)c(S(=O)(=O)N3CCOCC3)c2)C(C)C)c1 was read as SKN-1 inh 2, MT1-MMP act inh -3, MPTP block 1 and ATG4B inhibitor -8.
For Cc1ccc2c(c1)cc1c(=O)n(CC(=O)NCc3ccccn3)nc(C)n12 the results were SKN-1 inh -4, MT1-MMP act inh -6, MPTP block -1 and ATG4B inhibitor 0.
Screening C[C@H](NC(=O)c1cccc([N+](=O)[O-])c1)C(=O)OCC(=O)c1ccccc1Br returned SKN-1 inh -1, MT1-MMP act inh 4, MPTP block 0 and ATG4B inhibitor -31.
O=C([C@H](Cc1ccccc1)N1C(=O)c2ccccc2C1=O)N1CCOCC1 was read as SKN-1 inh 23, MT1-MMP act inh 0, MPTP block 0 and ATG4B inhibitor -1.
Screening CCOC(=O)c1ccc(N=Nc2c(C)c(C#N)c(O)[nH]c2=O)cc1 returned SKN-1 inh 41*, MT1-MMP act inh 1, MPTP block 13 and ATG4B inhibitor 4.
Cc1cc(C)n2nc(SCc3nnc(SCCCCl)o3)nc2n1 was read as SKN-1 inh -4, MT1-MMP act inh 5, MPTP block 2 and ATG4B inhibitor 0.
Clc1ccc2c(c1)c1cc(Cl)ccc1n2CN1CCOCC1 was read as SKN-1 inh 33*, MT1-MMP act inh 3, MPTP block 1 and ATG4B inhibitor -10.
For Cc1sc(NC(=O)C2=COCCO2)nc1-c1ccc(Cl)cc1 the results were SKN-1 inh 39*, MT1-MMP act inh 0, MPTP block -1 and ATG4B inhibitor 6.
Screening O=C(NCc1cccnc1)Nc1cccc(Cl)c1 returned SKN-1 inh 16, MT1-MMP act inh 0, MPTP block 2 and ATG4B inhibitor -2.
COc1ccccc1NS(=O)(=O)c1cc([N+](=O)[O-])ccc1N/N=C/c1c[nH]c2ccccc12 was read as SKN-1 inh 40*, MT1-MMP act inh -75, MPTP block 3 and ATG4B inhibitor 33.
`COc1ccc(-c2nnc(-c3ccc(Br)o3)o2)cc1OC` gave SKN-1 inh 36*, MT1-MMP act inh 2, MPTP block 0 and ATG4B inhibitor -7.
CC1CN(c2ccc(NS(=O)(=O)c3ccccc3)cc2C(=O)O)CC(C)O1 (stereo not drawn) was read as SKN-1 inh -8, MT1-MMP act inh 2, MPTP block 0 and ATG4B inhibitor -3.
`COc1cccc(/C=C2\CC(C)Cc3c2nc2ccccc2c3C(=O)O)c1OC` (stereo not drawn) gave SKN-1 inh 40*, MT1-MMP act inh 0, MPTP block -1 and ATG4B inhibitor 2.
O=C(Nc1ccc(Cl)c(Cl)c1)N1CCCCCC1 was read as SKN-1 inh 27, MT1-MMP act inh 0, MPTP block 2 and ATG4B inhibitor -2.
For O=C(Nc1ccc(-c2nc3cccnc3s2)cc1)c1ccco1 the results were SKN-1 inh 46*, MT1-MMP act inh -1, MPTP block 0 and ATG4B inhibitor -2.
Cc1cc(C)nc(SCC(=O)N/N=C/c2cccnc2)n1 was read as SKN-1 inh 6, MT1-MMP act inh -3, MPTP block -1 and ATG4B inhibitor 6.
c1ccc(C[C@H]2CNCCN2CCc2cccc3ccccc23)cc1 was read as SKN-1 inh 1, MT1-MMP act inh -4, MPTP block 42 and ATG4B inhibitor -7.
COc1ccc(CC(=O)NNC2=Nc3cccc4cccc2c34)cc1OC was read as SKN-1 inh -3, MT1-MMP act inh -9, MPTP block 5 and ATG4B inhibitor -19.
Screening O=C(NC(c1ccc(-c2ccccc2)cc1)c1cnccn1)C1CCN(Cc2cccs2)CC1 (stereo not drawn) returned SKN-1 inh 46*, MT1-MMP act inh 3 and MPTP block 0.
For CC(=O)N(C)c1ccc(NC(=O)Nc2ccc(C)cc2)cc1 the results were SKN-1 inh 8, MT1-MMP act inh 12, MPTP block -1 and ATG4B inhibitor 4.
`CC1(C)C(=Cc2ccccc2)C(=O)c2ccccc21` gave SKN-1 inh 41*, MT1-MMP act inh 0 and MPTP block 0.
Screening COc1ccc(OC)c(C(=O)CCCC(=O)c2cc(OC)ccc2OC)c1 returned SKN-1 inh 13, MT1-MMP act inh 3, MPTP block 1 and ATG4B inhibitor -5.
`CC1(C)CC(NC(=O)C2CCC(=O)N(Cc3ccccc3F)C2)CC(C)(C)C1` (stereo not drawn) gave SKN-1 inh 16, MT1-MMP act inh -1, MPTP block -1 and ATG4B inhibitor -7.
For c1csc(-c2cn3ccc4ccccc4c3n2)c1 the results were SKN-1 inh 39*, MT1-MMP act inh 1, MPTP block -1 and ATG4B inhibitor 5.
CCOC(=O)C1=C(Nc2ccccc2)CC(C)(O)C(C(=O)OCC)C1c1ccccc1 (stereo not drawn) was read as SKN-1 inh 12, MT1-MMP act inh -1, MPTP block 0 and ATG4B inhibitor -3.
`O=C(NC1CCSc2ccccc21)c1cccc(Br)c1` (stereo not drawn) gave SKN-1 inh 0, MT1-MMP act inh -3, MPTP block -1 and ATG4B inhibitor 7.
Screening CCN(C(=O)COC(=O)c1cc(-c2cccc3ccccc23)nc2ccccc12)C1CCS(=O)(=O)C1 (stereo not drawn) returned SKN-1 inh 39*, MT1-MMP act inh -5, MPTP block -1 and ATG4B inhibitor -13.
Cc1ccc(C(=O)NCCNC(=O)Cc2ccccc2)cn1 was read as SKN-1 inh -5, MT1-MMP act inh 0, MPTP block -2 and ATG4B inhibitor 2.
Screening Cc1cccc(NS(=O)(=O)c2cc(C(=O)N3CCCCCC3)ccc2C)c1 returned SKN-1 inh 28, MT1-MMP act inh -3, MPTP block 0 and ATG4B inhibitor -1.
For CCC(C)(C)NC(=O)C(c1cccn1C)N(C(=O)Cn1nnc2ccccc21)c1ccc(OC)cc1OC (stereo not drawn) the results were SKN-1 inh 43*, MT1-MMP act inh -5, MPTP block 1 and ATG4B inhibitor -15.
C#CCN1C(=O)S/C(=C/C=C/c2ccc(N(C)C)cc2)C1=O was read as SKN-1 inh 47*, MT1-MMP act inh 0, MPTP block 5 and ATG4B inhibitor -3.
`COc1ccc(CCNS(=O)(=O)c2ccc(N3CCCC3=O)cc2)cc1` gave SKN-1 inh 12, MT1-MMP act inh 1, MPTP block 0 and ATG4B inhibitor -12.
`O=[N+]([O-])c1cc(C(F)(F)F)ccc1N1CCCC(O)C1` (stereo not drawn) gave SKN-1 inh 3, MT1-MMP act inh -2, MPTP block 0 and ATG4B inhibitor -2.
